Experiments:
[1] = target: Coagulation factor X (Homo sapiens, UniProt P00742); assay: Binding affinity to human f10a
[2] = target: T1, Coagulation factor VII/tissue factor (Homo sapiens) (UniProt P08709+P13726); assay: Activity in human plasma by PT assay; assay type: functional, cell-free
In short: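 In vitro clotting assays (PT, aPTT) were run in human plasma.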

[3] = Activity in human plasma by aPTT assay; assay type: functional
[4] = target: Chymotrypsinogen B (Homo sapiens, UniProt P17538); assay: Binding affinity to chymotrypsin
Chain of Chymotrypsinogen B (P17538 34-164 limits assumed, other chains not shown): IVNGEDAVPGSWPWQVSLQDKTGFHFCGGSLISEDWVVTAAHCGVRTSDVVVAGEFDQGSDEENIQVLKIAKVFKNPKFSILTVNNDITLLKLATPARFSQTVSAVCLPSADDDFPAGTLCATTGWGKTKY
Chain of Chymotrypsinogen B (P17538 167-263 limits assumed, other chains not shown): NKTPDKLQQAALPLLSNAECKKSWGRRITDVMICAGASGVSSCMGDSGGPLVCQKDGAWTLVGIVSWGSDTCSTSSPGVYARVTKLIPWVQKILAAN

[5] = Protein binding in rabbit; assay type: ADME, Oryctolagus cuniculus; conditions: plasma, read-out: PPB (converted)
[6] = test system: Oryctolagus cuniculus; assay: Inhibition of thrombus formation in rabbit arterio-venous shunt model at 4.6 umol/kg/h, iv; assay type: functional, organism-based
[7] = target: Prothrombin (Homo sapiens, UniProt P00734); assay: Binding affinity to thrombin
[8] = target: T2, Coagulation factor VII (Homo sapiens, UniProt P08709); assay: Binding affinity to f7a
T2 sequence (P08709 whole entry): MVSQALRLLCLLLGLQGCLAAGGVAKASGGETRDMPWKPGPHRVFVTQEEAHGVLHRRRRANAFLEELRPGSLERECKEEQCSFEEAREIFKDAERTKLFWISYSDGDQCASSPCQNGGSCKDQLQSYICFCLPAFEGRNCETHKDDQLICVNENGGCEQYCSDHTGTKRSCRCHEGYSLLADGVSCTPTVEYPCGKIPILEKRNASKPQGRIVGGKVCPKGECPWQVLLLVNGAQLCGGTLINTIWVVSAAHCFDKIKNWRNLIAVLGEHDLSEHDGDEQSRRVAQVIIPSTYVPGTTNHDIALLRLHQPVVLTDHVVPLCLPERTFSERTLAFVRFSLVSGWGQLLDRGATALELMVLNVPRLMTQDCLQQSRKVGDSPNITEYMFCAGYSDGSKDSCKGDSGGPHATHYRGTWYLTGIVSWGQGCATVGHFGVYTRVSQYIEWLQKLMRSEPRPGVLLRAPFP

[9] = target: Trypsin (Homo sapiens, UniProt P07477+P07478+P35030); assay: Binding affinity to trypsin; assay type: protein assay
[10] = target: Vitamin K-dependent protein C (Homo sapiens, UniProt P04070); assay: Binding affinity to aPC
Chain of Vitamin K-dependent protein C (P04070 43-197 limits assumed): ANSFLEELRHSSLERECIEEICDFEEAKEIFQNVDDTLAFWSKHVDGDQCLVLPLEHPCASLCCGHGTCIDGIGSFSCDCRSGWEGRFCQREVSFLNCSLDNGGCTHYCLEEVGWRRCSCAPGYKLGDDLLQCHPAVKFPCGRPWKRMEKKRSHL
Chain of Vitamin K-dependent protein C (P04070 212-461 limits assumed): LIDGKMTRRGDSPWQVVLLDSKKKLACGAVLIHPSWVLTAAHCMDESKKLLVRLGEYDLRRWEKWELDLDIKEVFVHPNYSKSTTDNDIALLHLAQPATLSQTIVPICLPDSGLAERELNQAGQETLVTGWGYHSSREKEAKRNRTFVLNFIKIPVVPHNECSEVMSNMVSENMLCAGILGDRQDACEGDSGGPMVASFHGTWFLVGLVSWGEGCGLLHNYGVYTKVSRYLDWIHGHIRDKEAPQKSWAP

[11] = target: T3, Coagulation factor X (Oryctolagus cuniculus, UniProt O19045); assay: Binding affinity to rabbit f10a
T3 sequence (O19045 whole entry): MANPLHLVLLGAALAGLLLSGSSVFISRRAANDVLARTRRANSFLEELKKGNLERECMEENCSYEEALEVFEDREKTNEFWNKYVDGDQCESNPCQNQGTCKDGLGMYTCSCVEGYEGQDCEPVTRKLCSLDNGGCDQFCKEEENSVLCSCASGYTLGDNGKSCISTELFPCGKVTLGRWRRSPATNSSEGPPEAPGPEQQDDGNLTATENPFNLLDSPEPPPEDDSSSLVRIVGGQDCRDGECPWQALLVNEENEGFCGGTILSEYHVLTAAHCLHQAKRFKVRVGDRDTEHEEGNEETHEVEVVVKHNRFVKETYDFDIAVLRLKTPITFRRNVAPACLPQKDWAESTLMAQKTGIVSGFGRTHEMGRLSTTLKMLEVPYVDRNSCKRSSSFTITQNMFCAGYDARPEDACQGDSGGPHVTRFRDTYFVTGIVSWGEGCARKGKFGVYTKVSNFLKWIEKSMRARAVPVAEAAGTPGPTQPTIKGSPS

[12] = target: Plasminogen (Homo sapiens, UniProt P00747); assay: Binding affinity to plasmin
Chain of Plasminogen (P00747 97-580 limits assumed): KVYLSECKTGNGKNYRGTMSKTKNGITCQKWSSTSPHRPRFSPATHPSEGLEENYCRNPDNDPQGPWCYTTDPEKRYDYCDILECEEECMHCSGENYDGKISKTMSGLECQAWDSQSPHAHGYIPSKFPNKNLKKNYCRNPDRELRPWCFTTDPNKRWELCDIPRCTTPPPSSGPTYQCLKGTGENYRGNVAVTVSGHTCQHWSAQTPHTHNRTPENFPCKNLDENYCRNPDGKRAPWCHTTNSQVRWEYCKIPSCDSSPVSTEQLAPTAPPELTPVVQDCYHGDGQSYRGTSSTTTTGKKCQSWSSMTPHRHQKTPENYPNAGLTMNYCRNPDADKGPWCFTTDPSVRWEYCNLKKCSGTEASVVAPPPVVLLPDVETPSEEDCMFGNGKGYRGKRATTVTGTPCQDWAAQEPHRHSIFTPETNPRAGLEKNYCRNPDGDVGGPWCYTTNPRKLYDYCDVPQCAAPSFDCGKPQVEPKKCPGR
Chain of Plasminogen (P00747 581-810 limits assumed): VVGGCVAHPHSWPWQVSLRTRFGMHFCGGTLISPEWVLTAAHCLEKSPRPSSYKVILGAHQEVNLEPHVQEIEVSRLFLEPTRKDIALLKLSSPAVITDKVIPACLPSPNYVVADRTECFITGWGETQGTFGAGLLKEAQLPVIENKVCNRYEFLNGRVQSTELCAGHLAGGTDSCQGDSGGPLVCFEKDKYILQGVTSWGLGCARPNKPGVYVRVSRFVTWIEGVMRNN

[13] = target: Coagulation factor IX (Homo sapiens, UniProt P00740); assay: Binding affinity to f9a
Chain of Coagulation factor IX (P00740 47-191 limits assumed): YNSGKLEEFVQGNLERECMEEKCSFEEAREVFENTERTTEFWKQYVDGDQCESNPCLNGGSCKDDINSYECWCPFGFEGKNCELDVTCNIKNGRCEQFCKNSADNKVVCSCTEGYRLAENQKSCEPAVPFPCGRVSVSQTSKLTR
Chain of Coagulation factor IX (P00740 227-461 limits assumed): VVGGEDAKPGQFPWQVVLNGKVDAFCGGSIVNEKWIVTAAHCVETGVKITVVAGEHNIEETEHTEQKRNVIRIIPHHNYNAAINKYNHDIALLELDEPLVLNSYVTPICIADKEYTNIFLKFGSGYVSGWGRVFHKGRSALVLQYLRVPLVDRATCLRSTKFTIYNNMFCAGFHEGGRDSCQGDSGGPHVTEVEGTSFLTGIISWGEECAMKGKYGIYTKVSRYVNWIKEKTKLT

[14] = target: Tissue-type plasminogen activator (Homo sapiens, UniProt P00750); assay: Binding affinity to tPA
Chain of Tissue-type plasminogen activator (P00750 whole entry): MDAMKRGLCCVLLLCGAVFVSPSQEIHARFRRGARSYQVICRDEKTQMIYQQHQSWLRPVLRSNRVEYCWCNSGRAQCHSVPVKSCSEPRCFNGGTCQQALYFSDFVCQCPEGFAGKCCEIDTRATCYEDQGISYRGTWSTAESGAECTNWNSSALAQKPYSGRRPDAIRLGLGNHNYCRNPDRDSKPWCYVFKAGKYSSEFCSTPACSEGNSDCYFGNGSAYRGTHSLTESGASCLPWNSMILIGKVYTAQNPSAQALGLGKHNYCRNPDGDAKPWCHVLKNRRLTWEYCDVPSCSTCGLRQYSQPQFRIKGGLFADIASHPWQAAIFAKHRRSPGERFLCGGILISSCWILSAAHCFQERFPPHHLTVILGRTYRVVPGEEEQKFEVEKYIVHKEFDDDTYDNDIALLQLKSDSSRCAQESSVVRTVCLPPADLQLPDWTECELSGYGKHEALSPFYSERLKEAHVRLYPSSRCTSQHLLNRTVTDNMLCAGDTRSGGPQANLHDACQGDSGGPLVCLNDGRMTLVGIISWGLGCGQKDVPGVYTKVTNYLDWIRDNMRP

[15] = target: Urokinase-type plasminogen activator (Homo sapiens, UniProt P00749); assay: Binding affinity to urokinase
[16] = Clearance in dog at 0.5 mg/kg, iv and 0.2 mg/kg, po; assay type: ADME, organism-based, Canis lupus familiaris; conditions: in vivo
[17] = (§1) Volume of distribution in dog at 0.5 mg/kg, iv and 0.2 mg/kg, po; assay type: ADME, organism-based, Canis lupus familiaris; conditions: in vivo, read-out: Vdss
In short: (§2)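 Dogs received the compounds as TFA salts in a cassette (N-in-1) format, 0.5 mg/kg intravenously and 0.2 mg/kg orally (n = 2), and pharmacokinetic profiles were determined.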

[18] = Apparent permeability in Caco-2 cells; assay type: ADME, cell-based; conditions: human
[19] = (§3) Half life in dog at 0.5 mg/kg, iv and 0.2 mg/kg, po; assay type: ADME, organism-based, Canis lupus familiaris; conditions: in vivo; in short: as §2
[20] = Oral bioavailability in dog at 0.5 mg/kg, iv and 0.2 mg/kg, po; assay type: ADME, organism-based, Canis lupus familiaris; conditions: in vivo; in short: as §2
[21] = target: T1, Coagulation factor VII/tissue factor (Homo sapiens); assay: Activity in rabbit plasma by PT assay; assay type: functional, cell-free; conditions: Oryctolagus cuniculus, target entry is the homologue from another species
[22] = test system: Canis familiaris; assay: as §1; assay type: ADME, organism-based, Canis lupus familiaris; conditions: in vivo; in short: as §2
[23] = test system: Canis familiaris; assay: as §3; assay type: ADME, organism-based, Canis lupus familiaris; conditions: in vivo; in short: as §2
[24] = test system: Oryctolagus cuniculus; assay: Inhibition of thrombus formation in iv dosed rabbit arterio-venous shunt model; assay type: functional, organism-based

Chain of Coagulation factor X (Homo sapiens, UniProt P00742) (P00742 41-179 limits assumed): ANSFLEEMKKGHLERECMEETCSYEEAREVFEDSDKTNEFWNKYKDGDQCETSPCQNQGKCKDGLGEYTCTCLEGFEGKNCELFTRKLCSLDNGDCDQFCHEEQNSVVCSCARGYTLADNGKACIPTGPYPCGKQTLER
Chain of Coagulation factor X (Homo sapiens, UniProt P00742) (P00742 235-488 limits assumed): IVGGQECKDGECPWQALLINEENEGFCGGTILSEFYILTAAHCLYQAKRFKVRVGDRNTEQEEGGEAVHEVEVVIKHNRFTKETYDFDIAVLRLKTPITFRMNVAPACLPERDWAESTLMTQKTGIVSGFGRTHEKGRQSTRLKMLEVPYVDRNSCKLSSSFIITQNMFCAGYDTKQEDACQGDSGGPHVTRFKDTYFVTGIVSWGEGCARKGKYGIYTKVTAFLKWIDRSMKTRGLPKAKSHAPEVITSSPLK

## COC(=O)c1nn(-c2ccc(OC)cc2)c2c(=O)n(-c3ccc(-c4ccccc4S(N)(=O)=O)cc3F)cnc12
[1]
  Ki: 1.8 nM

## COc1ccc(-n2nc(Cn3ncnn3)c3nc(C)n(-c4ccc(-c5ccccc5CN5CCCC5)cc4)c(=O)c32)cc1
[2]
  2PT: 6.5 µM
[3]
  2aPTT: 20.1 µM
[1]
  Ki: 1.9 nM

## COc1ccc(-n2nc(C(N)=O)c3ncn(-c4ccc(-c5ccccc5CN5CCCC5)cc4F)c(=O)c32)cc1 [listing 1 of 2 here]
[4]
  Ki: 530 nM
[5]
  fraction unbound: 0.15
[6]
  IC50: > 1000 nM
[6]; iv
  inhibition in vivo at 4.6 µmol/kg/h: 33%
[7]
  Ki: 1800 nM
[8]
  Ki: > 15000 nM
[3]
  2aPTT: 3.9 µM
[9]
  Ki: > 2500 nM
[1]
  Ki: 0.74 nM
[10]
  Ki: > 76000 nM
[11]
  Ki: 1.2 nM
[12]
  Ki: > 15000 nM
[13]
  Ki: > 15000 nM
[14]
  Ki: > 33000 nM
[15]
  Ki: > 13000 nM

## COc1ccc(-n2nc(C(N)=O)c3ncn(-c4ccc(-c5ccccc5CN5CCCC5)cc4)c(=O)c32)cc1.O=C(O)C(F)(F)F
[16]
  clearance: 9.17 mL/min/kg
[17]
  Vd: 3.9 L/kg
[18]
  Papp: 12 ×10⁻⁶ cm/s
[19]
  half-life: 5.4 h
[20]
  bioavailability: 94%

## COc1ccc(-n2nc(C(N)=O)c3ncn(-c4ccc(-c5ccccc5CN5CCCC5)cc4F)c(=O)c32)cc1 [listing 2 of 2 here]
[2]
  2PT: 3.4 µM
[21]
  2PT: 1.6 µM

## COc1ccc(-n2nc(C(N)=O)c3ncn(-c4ccc(-c5ccccc5S(N)(=O)=O)cc4)c(=O)c32)cc1
[3]
  2aPTT: 8.7 µM
[1]
  Ki: 1.7 nM

## CCOC(=O)c1nn(-c2ccc(OC)cc2)c2c(=O)n(-c3ccc(-c4ccccc4CN4CCCC4)cc3)cnc12
[3]
  2aPTT: 1.8 µM
[1]
  Ki: 3.8 nM

## COc1ccc(-n2nc(CN)c3ncn(-c4ccc(-c5ccccc5S(N)(=O)=O)cc4)c(=O)c32)cc1
[1]
  Ki: 22 nM

## COc1ccc(-n2nc(C#N)c3ncn(-c4ccc(-c5ccccc5CN5CCCC5)cc4)c(=O)c32)cc1
[4]
  Ki: 2030 nM
[7]
  Ki: 1100 nM
[8]
  Ki: > 15000 nM
[9]
  Ki: > 2500 nM
[1]
  Ki: 1.7 nM
[10]
  Ki: 48700 nM
[12]
  Ki: > 15000 nM
[13]
  Ki: > 15000 nM
[14]
  Ki: > 33000 nM
[15]
  Ki: > 13000 nM

## COc1ccc(-n2nc(C#N)c3ncn(-c4ccc(-c5ccccc5CN5CCCC5)cc4)c(=O)c32)cc1.O=C(O)C(F)(F)F
[16]
  clearance: 113 mL/min/kg
[17]
  Vd: 75 L/kg
[18]
  Papp: 3.1 ×10⁻⁶ cm/s
[19]
  half-life: 8.3 h
[20]
  bioavailability: 77%

## CCOC(=O)c1nn(-c2ccc(OC)cc2)c2c(=O)n(-c3ccc(-c4ccccc4CN4CCCC4)cc3F)cnc12
[1]
  Ki: 3.6 nM

## CN(C)Cc1nccn1-c1ccc(NC(=O)c2cc(C(F)(F)F)nn2-c2ccc3onc(N)c3c2)c(F)c1.Cl [RAZAXABAN HYDROCHLORIDE]
[5]
  fraction unbound: 0.07
[2]
  2PT: 2.1 µM
[22]
  Vdss: 5.3 L/kg
[23]
  T1/2: 3.4 h

## COc1ccc(-n2nc(C#N)c(N)c2C(=O)Nc2ccc(-c3ccccc3S(C)(=O)=O)cc2F)cc1
[1]
  Ki: 8.4 nM

## COc1ccc(-n2nc(Cn3ccnc3)c3nc(C)n(-c4ccc(-c5ccccc5CN5CCCC5)cc4)c(=O)c32)cc1
[1]
  Ki: 2.1 nM

## COc1ccc(-n2nc(Cn3cnnn3)c3nc(C)n(-c4ccc(-c5ccccc5CN5CCCC5)cc4)c(=O)c32)cc1
[1]
  Ki: 1.4 nM

## COc1ccc(-n2nc(C(N)=O)c3ncn(-c4ccc(-c5ccccc5CN5CC[C@@H](O)C5)cc4)c(=O)c32)cc1
[2]
  2PT: 3.6 µM
[3]
  2aPTT: 5 µM
[1]
  Ki: 1.5 nM

## COc1ccc(-n2nc(C(=O)O)c3ncn(-c4ccc(-c5ccccc5S(N)(=O)=O)cc4)c(=O)c32)cc1
[1]
  Ki: 38 nM

## COc1ccc(-n2nc(C(F)(F)F)cc2C(=O)Nc2ccc(-c3ccccc3S(C)(=O)=O)cc2F)cc1
[3]
  2aPTT: 104 µM

## COc1ccc(-n2nc(C(N)=O)c3ncn(-c4ccc(-c5ccccc5CN5CCCC5)cc4F)c(=O)c32)cc1.O=C(O)C(F)(F)F
[16]
  clearance: 12.7 mL/min/kg
[17]
  Vd: 4.9 L/kg
[18]
  Papp: 15 ×10⁻⁶ cm/s
[19]
  half-life: 5.1 h
[20]
  bioavailability: 96%

## CCOC(=O)c1nn(-c2ccc(OC)cc2)c2c(=O)n(-c3ccc(-c4ccccc4CO)cc3)cnc12
[1]
  Ki: 45 nM

## COc1ccc(-n2nc(C(N)=O)c3ncn(-c4ccc(-c5ccccc5CN5CCCC5)cc4)c(=O)c32)cc1 [listing 1 of 2 here]
[4]
  Ki: 7930 nM
[5]
  fraction unbound: 0.23
[7]
  Ki: 1600 nM
[24]
  ID50: 5.5 µmol/kg/h
[24]; Oryctolagus cuniculus
  IC50: 1200 nM
[8]
  Ki: > 15000 nM
[3]
  2aPTT: 4 µM
[9]
  Ki: > 4200 nM
[10]
  Ki: > 76000 nM
[11]
  Ki: 1 nM
[12]
  Ki: > 15000 nM
[13]
  Ki: > 41000 nM
[14]
  Ki: > 33000 nM
[15]
  Ki: > 13000 nM

## COC(=O)c1nn(-c2ccc(OC)cc2)c2c(=O)n(-c3ccc(-c4ccccc4S(N)(=O)=O)cc3)cnc12
[3]
  2aPTT: 7.1 µM
[1]
  Ki: 2.8 nM

## COc1ccc(-n2nc(C(N)=O)c3ncn(-c4ccc(-c5ccccc5S(N)(=O)=O)cc4F)c(=O)c32)cc1
[3]
  2aPTT: 9.8 µM
[1]
  Ki: 1.2 nM

## COc1ccc(-n2nc(C#N)c3[nH]c(=O)n(-c4ccc(-c5ccccc5S(C)(=O)=O)cc4F)c(=O)c32)cc1
[3]
  2aPTT: 197 µM
[1]
  Ki: 3 nM

## COc1ccc(-n2nc(C#N)c3ncn(-c4ccc(-c5ccccc5S(N)(=O)=O)cc4)c(=O)c32)cc1
[3]
  2aPTT: 5.8 µM
[1]
  Ki: 1.9 nM

## COc1ccc(-n2nc(C#N)c3ncn(-c4ccc(-c5ccccc5CN(C)C)cc4)c(=O)c32)cc1
[1]
  Ki: 2.1 nM

## COc1ccc(-n2nc(C(F)(F)F)c3c(C)nn(-c4ccc(-c5ccccc5CN5CCCC5)cc4)c(=O)c32)cc1
[2]
  2PT: 62 µM
[3]
  2aPTT: 53 µM
[1]
  Ki: 2.8 nM

## COc1ccc(-n2nc(C#N)c3nc(C)n(-c4ccc(-c5ccccc5CN(C)C)cc4)c(=O)c32)cc1
[1]
  Ki: 1.8 nM

## COc1ccc(-n2nc(C(F)(F)F)c3c(C)nn(-c4ccc(-c5ccccc5S(N)(=O)=O)cc4)c(=O)c32)cc1
[1]
  Ki: 2.8 nM

## COc1ccc(-n2nc(C(N)=O)c3ncn(-c4ccc(-c5ccccc5CN5CCCC5)cc4)c(=O)c32)cc1 [listing 2 of 2 here]
[2]
  2PT: 2.2 µM
[21]
  2PT: 1.8 µM

Reference: ChEMBL document CHEMBL1138952 (Bioorg Med Chem Lett, 2006)
